Measured values taken from publication PMC10441566 (Acta biomaterialia, 2022).

What was measured:
[1] = Microscale thermophoresis; type: binding; settings: MST; for Hill coefficient / cooperativity factor (n) of binding with CS: Hill fit, n > 1 positive, n < 1 negative cooperativity
Summary of the method: (§1)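 Peptide labeled with 5-FAM at the N-terminus was spun at 14,000 g for 10 min, then used at 200 nM. MST was run at 50% excitation and 40% MST power, room temperature, with 20 s traces. A Hill fit of ΔF_Norm gave Kd and n. n=3 independent runs, mean ± SD.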

[2] = Microscale thermophoresis; type: binding; settings: MST, HA titrated up to 2 μM (physiological SF concentration)
γ-Globulin = experiment: Microscale thermophoresis; type: binding, bovine; settings: MST; for Hill coefficient / cooperativity factor (n) of binding with γ-Globulin: Hill fit
Summary of the method: as §1

[3] = type: in vivo; settings: quadriceps and patellar tendon, fat pad; rat, 24 h after IA injection, Cy5 label
Summary of the method: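 Healthy male Wistar rats (8–10 weeks, 350–400 g) received 50 μl of 300 μM Cy5-labeled test peptide intra-articularly through the patellar tendon, with saline controls. Legs were flexed to spread the dose, and rats were killed at 24 h. Harvested knee tissues were imaged by confocal microscopy at 10X, with Z-stacks reconstructed to X-Z sections for penetration depth. N=6 joints per treatment.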

[4] = solute concentration inside cartilage relative to surrounding bath; cited from earlier work
[5] = over 7-days desorption period; cited from earlier work
[6] = Equilibrium intra-cartilage uptake of CPCs in bovine cartilage explants; settings: 30 μM CPC, 24 h, 37°C; for Intra-cartilage uptake in presence of HA (comparison between CPCs): 3 mg/ml HA; for Intra-cartilage uptake in presence of BSA (comparison between CPCs) / Intra-cartilage equilibrium uptake ratio (RU): 12 mg/ml BSA; for Intra-cartilage equilibrium uptake ratio (RU): Healthy (simulated) SF: 3 mg/ml HA, 0.1 mg/ml DLPC in PBS pH 7.4, bath fluorescence, mean, n >= 6; for Reduction of intra-cartilage uptake in Healthy SF relative to PBS: Healthy SF vs PBS

For (AK)7AFAFAF [CPC +F], the “Binding with CS-GAG compared with CPC +N” value [1] was “stronger binding” and the “Hill coefficient / cooperativity factor (n) of binding with CS” value [1] was 1.6.

In the case of (AK)7ANANAN [CPC +N], the “Hill coefficient / cooperativity factor (n) of binding with CS” value [1] is reported as 0.8.

For RRRR(AARRR)3 R [CPC +14A], the “Binding with HA as ligand” value [2] was “completely unbound”, the “Kd with γ-Globulin, fold lower than that of CPC +14N” value (γ-Globulin) was 1.8 x and the “Hill coefficient / cooperativity factor (n) of binding with γ-Globulin” value (γ-Globulin) was 0.67. The “Confocal fluorescence signal in less GAG-rich tissues” value [3] was “weak fluorescence signal”, the Intra-cartilage uptake [4] was 350 and the Retained within cartilage [5] was greater than 95%. For the same substance, the “Intra-cartilage uptake in presence of HA (comparison between CPCs)” value [6] was “no significant difference”, the “Intra-cartilage uptake in presence of BSA (comparison between CPCs)” value [6] was “no significant difference” and the “Intra-cartilage equilibrium uptake ratio (RU)” value ([6]; 12 mg/ml γ-Globulin) was 80. The “Reduction of intra-cartilage uptake in Healthy SF relative to PBS” value [6] was 4.5 x.

In the case of RRRR(NNRRR)3 R [CPC +14N], the “Hill coefficient / cooperativity factor (n) of binding with CS” value [1] is reported as 1.6, the “Binding with HA as ligand” value [2] is reported as “completely unbound” and the “Hill coefficient / cooperativity factor (n) of binding with γ-Globulin” value (γ-Globulin) is reported as 0.67. The “Confocal fluorescence signal in less GAG-rich tissues” value [3] was “weak fluorescence signal”, the “Intra-cartilage uptake in presence of phospholipids (DLPC), comparison” value ([6]; 0.1 mg/ml DLPC) was “higher uptake than CPC +14A” and the “Intra-cartilage uptake in presence of HA (comparison between CPCs)” value [6] was “no significant difference”. For the same substance, the “Intra-cartilage uptake in presence of BSA (comparison between CPCs)” value [6] was “no significant difference”, the “Intra-cartilage uptake relative to CPC +14A (fold higher)” value ([6]; 12 mg/ml γ-Globulin) was 2.8 x and the “Intra-cartilage equilibrium uptake ratio (RU)” value ([6]; 12 mg/ml γ-Globulin) was 120. For the same substance, the “Reduction of intra-cartilage uptake in Healthy SF relative to PBS” value [6] was 2.7 x, the “Intra-cartilage uptake relative to CPC +14A (fold higher)” value ([6]; Healthy SF) was 1.5 x and the “Intra-cartilage uptake relative to CPC +14A (fold higher)” value ([6]; OA SF) was 2 x.
